Assay results from ChEMBL document CHEMBL4190366, “Discovery and synthesis of novel Wogonin derivatives with potent antitumor activity in vitro” (Eur J Med Chem, 2017).
pIC50: −log10 of the molar value. Each block holds one molecule with its values, some of them ahead of it. Activity calls are given as the source filed them. No cut-off for these calls is given here.

Assays:
A549 [1] = test: Cytotoxicity in human A549 cells assessed as reduction in cell viability incubated for 72 hrs by MTT assay; conditions: A549, 72 h
MCF7 = test: Cytotoxicity in human MCF7 cells assessed as reduction in cell viability incubated for 72 hrs by MTT assay; assay type: functional, cell-based; conditions: for pIC50: MCF7, 72 h
Outline: (§1)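 Cells pre-incubated 24 h at 37 °C, 5% CO2, then exposed to a range of compound concentrations for 72 h. Viability read as mitochondrial MTT-to-formazan conversion, absorbance at 570 nm.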

HepG2 [2] = test: Cytotoxicity in human HepG2 cells assessed as reduction in cell viability incubated for 72 hrs by MTT assay; assay type: functional, cell-based; conditions: for pIC50: HepG2, 72 h; outline: as §1
B16 = test: Cytotoxicity in mouse B16 cells assessed as reduction in cell viability incubated for 72 hrs by MTT assay; assay type: functional, cell-based; conditions: for pIC50: B16, 72 h; outline: as §1
HepG2 [3] = test: Ratio of cytotoxicity in human HepG2 cells at 10 uM in presence of 5 mM NAC incubated for 48 hrs by MTT assay to cytotoxicity in human HepG2 cells at 10 uM in absence of 5 mM NAC incubated for 48 hrs by MTT assay; assay type: functional
Outline: (§2)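 HepG2 cells incubated 48 h with compound at 1, 5 or 10 µM, with or without 5 mM N-acetylcysteine. Ratio is cell viability with NAC divided by viability with compound alone at the same concentration.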

HepG2 [4] = test: Ratio of cytotoxicity in human HepG2 cells at 1 uM in presence of 5 mM NAC incubated for 48 hrs by MTT assay to cytotoxicity in human HepG2 cells at 1 uM in absence of 5 mM NAC incubated for 48 hrs by MTT assay; assay type: functional; outline: as §2
HepG2 [5] = test: Induction of apoptosis in human HepG2 cells assessed as apoptosis level at 2 to 4 uM incubated for 24 hrs by FITC-labelled Annexin V/PI staining based flow cytometry; assay type: functional, cell-based
Outline: (§3)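 HepG2 treated 24 h with 2, 4 or 6 µM; 0.1% DMSO vehicle control. Stained with FITC-Annexin V/PI and analysed by flow cytometry 10-15 min after staining. Annexin V+/PI- counted as early/median apoptotic, Annexin V+/PI+ as late apoptotic.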

[6] = Selectivity index, ratio of IC50 for human LO2 cells to IC50 for human HepG2 cells; assay type: toxicity; conditions: LO2 cells versus HepG2 cells, read-out: Ratio IC50
Outline: (§4)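 Selectivity ratio is L02 IC50 divided by cancer-cell IC50, each taken from the MTT viability assay.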

[7] = Selectivity index, ratio of IC50 for human LO2 cells to IC50 for human A549 cells; assay type: toxicity; conditions: LO2 cells versus A549 cells, read-out: Ratio IC50; outline: as §4
HepG2 [8] = test: Induction of apoptosis in human HepG2 cells assessed as apoptosis level at 6 uM incubated for 24 hrs by FITC-labelled Annexin V/PI staining based flow cytometry (reference value: 2.6%); assay type: functional; outline: as §3
[9] = biological target: Cyclin-dependent kinase 9 (Homo sapiens, UniProt P50750); test: Inhibition of CDK9 (unknown origin)
Outline: (§5)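 Kinase profiling run as a contract service, with ATP at the Km of each kinase.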

HeLa = test: Cytotoxicity in human HeLa cells assessed as reduction in cell viability incubated for 72 hrs by MTT assay; assay type: functional, cell-based; outline: as §1
[10] = Selectivity index, ratio of IC50 for human LO2 cells to IC50 for human MCF7 cells; assay type: toxicity; conditions: LO2 cells versus MCF7 cells, read-out: Ratio IC50; outline: as §4
[11] = Selectivity index, ratio of IC50 for human LO2 cells to IC50 for human LNCAP cells; assay type: toxicity; conditions: LO2 cells versus LNCAP cells, read-out: Ratio IC50; outline: as §4
L02 [12] = test: Cytotoxicity in human LO2 cells assessed as reduction in cell viability at 30 uM incubated for 48 hrs by MTT assay; assay type: cell-based; conditions: l02, 48 h
Outline: (§6)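 Normal hepatic L02 cells incubated with compound for 48 h. Cell viability measured across a concentration series.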

HepG2 [13] = test: Induction of apoptosis in human HepG2 cells assessed as apoptosis level incubated for 24 hrs by FITC-labelled Annexin V/PI staining based flow cytometry; assay type: functional, cell-based; outline: as §3
[14] = biological target: Cyclin-dependent kinase 2 (Homo sapiens, UniProt P24941); test: Inhibition of CDK2 (unknown origin); outline: as §5
A549 [15] = test: Cytotoxicity in human A549 cells assessed as reduction in cell viability incubated for 72 hrs by MTT assay
LNCaP = test: Cytotoxicity in human LNCAP cells assessed as reduction in cell viability incubated for 72 hrs by MTT assay; assay type: functional, cell-based; outline: as §1
[16] = biological target: Hepatocyte growth factor receptor (Homo sapiens, UniProt P08581); test: Inhibition of c-Met (unknown origin); outline: as §5
[17] = Selectivity index, ratio of IC50 for human LO2 cells to IC50 for mouse B16 cells; assay type: toxicity; conditions: LO2 cells versus B16 cells, read-out: Ratio IC50; outline: as §4
HepG2 [18] = test: Induction of ROS generation in human HepG2 cells at 2 to 6 uM incubated for 24 hrs by DCFH-DA staining based flow cytometry; assay type: functional, cell-based
Outline: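 HepG2 seeded at 6×10^4 cells/well and grown 24 h, then treated 24 h with 2, 4 or 6 µM. Washed with PBS and serum-free medium, loaded with serum-free DCFH-DA 30 min at 37 °C, washed twice cold. Fluorescence read by flow cytometry at 488/525 nm. Mean ± SEM, n = 3.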

[19] = Selectivity index, ratio of IC50 for human LO2 cells to IC50 for human HeLa cells; assay type: toxicity; conditions: LO2 cells versus HeLa cells, read-out: Ratio IC50; outline: as §4
HepG2 [20] = test: Ratio of cytotoxicity in human HepG2 cells at 5 uM in presence of 5 mM NAC incubated for 48 hrs by MTT assay to cytotoxicity in human HepG2 cells at 5 uM in absence of 5 mM NAC incubated for 48 hrs by MTT assay; assay type: functional; outline: as §2
L02 [21] = test: Cytotoxicity in human LO2 cells assessed as reduction in cell viability at 15 uM incubated for 48 hrs by MTT assay; assay type: cell-based; conditions: l02, 48 h; outline: as §6

Sequence of Cyclin-dependent kinase 9 (P50750 whole entry): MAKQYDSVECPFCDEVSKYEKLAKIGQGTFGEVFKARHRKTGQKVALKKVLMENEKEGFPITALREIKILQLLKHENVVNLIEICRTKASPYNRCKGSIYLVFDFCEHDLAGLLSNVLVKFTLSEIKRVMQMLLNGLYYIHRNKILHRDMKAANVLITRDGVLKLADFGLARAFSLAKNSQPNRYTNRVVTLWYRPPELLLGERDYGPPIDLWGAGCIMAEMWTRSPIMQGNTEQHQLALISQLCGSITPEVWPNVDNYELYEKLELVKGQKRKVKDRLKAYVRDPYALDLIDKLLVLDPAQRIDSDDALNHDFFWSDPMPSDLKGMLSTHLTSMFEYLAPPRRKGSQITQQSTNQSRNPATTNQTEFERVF
Sequence of Hepatocyte growth factor receptor (P08581 whole entry): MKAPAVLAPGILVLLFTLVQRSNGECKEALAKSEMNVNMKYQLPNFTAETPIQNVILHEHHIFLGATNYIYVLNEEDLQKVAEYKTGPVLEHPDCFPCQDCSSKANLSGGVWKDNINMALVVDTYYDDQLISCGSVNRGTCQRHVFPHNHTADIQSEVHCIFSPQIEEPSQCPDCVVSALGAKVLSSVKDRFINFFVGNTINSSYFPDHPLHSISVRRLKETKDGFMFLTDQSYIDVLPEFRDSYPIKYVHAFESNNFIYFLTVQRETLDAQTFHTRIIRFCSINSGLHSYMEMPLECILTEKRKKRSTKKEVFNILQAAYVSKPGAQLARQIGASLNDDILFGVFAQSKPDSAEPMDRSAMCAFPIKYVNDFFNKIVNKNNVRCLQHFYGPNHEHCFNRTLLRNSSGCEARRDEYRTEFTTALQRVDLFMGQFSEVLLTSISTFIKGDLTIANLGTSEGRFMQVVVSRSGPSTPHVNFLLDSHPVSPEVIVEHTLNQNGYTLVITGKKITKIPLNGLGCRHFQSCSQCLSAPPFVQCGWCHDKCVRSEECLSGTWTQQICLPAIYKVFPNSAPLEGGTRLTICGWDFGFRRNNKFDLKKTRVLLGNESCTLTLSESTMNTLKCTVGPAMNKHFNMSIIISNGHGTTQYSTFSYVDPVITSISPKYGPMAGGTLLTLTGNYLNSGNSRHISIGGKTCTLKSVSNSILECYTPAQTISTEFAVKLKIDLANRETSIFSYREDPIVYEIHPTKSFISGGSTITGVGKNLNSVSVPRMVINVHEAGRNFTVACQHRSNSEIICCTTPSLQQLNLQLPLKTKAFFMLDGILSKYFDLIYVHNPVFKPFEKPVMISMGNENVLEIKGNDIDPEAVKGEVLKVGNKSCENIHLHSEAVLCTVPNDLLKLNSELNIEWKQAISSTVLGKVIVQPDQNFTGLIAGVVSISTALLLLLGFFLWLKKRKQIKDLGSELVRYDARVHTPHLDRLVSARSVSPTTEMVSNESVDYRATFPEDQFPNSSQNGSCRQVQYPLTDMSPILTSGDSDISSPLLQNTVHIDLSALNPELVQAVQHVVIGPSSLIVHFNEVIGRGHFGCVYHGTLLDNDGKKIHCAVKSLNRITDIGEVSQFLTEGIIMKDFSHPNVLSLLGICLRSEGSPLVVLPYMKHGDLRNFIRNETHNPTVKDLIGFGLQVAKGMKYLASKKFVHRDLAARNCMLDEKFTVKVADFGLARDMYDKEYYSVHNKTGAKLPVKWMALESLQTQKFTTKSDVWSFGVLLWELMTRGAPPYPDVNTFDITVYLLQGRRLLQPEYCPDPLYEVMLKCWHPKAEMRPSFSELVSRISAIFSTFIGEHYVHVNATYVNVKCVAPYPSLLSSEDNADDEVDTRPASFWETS

Structure (SMILES): Cc1ccc(COc2cc(O)c3c(=O)cc(-c4ccccc4)oc3c2OCCCCN2CCN(C)CC2)cc1
- pIC50 (A549 [1]): 5.49
- pIC50 (MCF7): 5.65
- pIC50 (HepG2 [2]): 5.29
- pIC50 (B16): 5.48

Structure (SMILES): CN1CCN(CCCCOc2c(OCc3nc4ccccc4s3)cc(O)c3c(=O)cc(-c4ccccc4)oc23)CC1
- pIC50 (A549 [1]): 5.97
- pIC50 (MCF7): 5.31
- pIC50 (HepG2 [2]): 5.26
- pIC50 (B16): 5.56

Structure (SMILES): O=c1cc(-c2ccccc2)oc2c(OCCN(CCO)CCO)c(OCc3ccccc3)cc(O)c12
- pIC50 (A549 [1]): 5.19
- pIC50 (MCF7): 5.22
- pIC50 (HepG2 [2]): 5.50
- pIC50 (B16): 5.43

Structure (SMILES): O=c1cc(-c2ccccc2)oc2c(OCCCCN3CCCC3)c(OCc3ccccc3)cc(O)c12
- pIC50 (A549 [1]): 5.96
- pIC50 (MCF7): 5.72
- pIC50 (HepG2 [2]): 5.33
- pIC50 (B16): 5.49

Structure (SMILES): O=c1cc(-c2ccccc2)oc2c(OCCCN3CCCC3)c(OCc3ccccc3)cc(O)c12
- pIC50 (A549 [1]): 5.33
- pIC50 (MCF7): 5.65
- pIC50 (HepG2 [2]): 5.58
- pIC50 (B16): 5.10

Structure (SMILES): CCN(CC)CCCOc1c(OCc2ccccc2)cc(O)c2c(=O)cc(-c3ccccc3)oc12
- pIC50 (A549 [1]): 5.44
- pIC50 (MCF7): 5.49
- pIC50 (HepG2 [2]): 5.52
- pIC50 (B16): 5.31

Structure (SMILES): CCN(CC)CCCCOc1c(OCc2ccccc2)cc(O)c2c(=O)cc(-c3ccccc3)oc12
- pIC50 (A549 [1]): 5.41
- pIC50 (MCF7): 5.72
- pIC50 (HepG2 [2]): 5.78
- pIC50 (B16): 5.31

Structure (SMILES): COc1c(OCCCCN2CCN(C)CC2)cc(O)c2c(=O)cc(-c3ccc(Cl)cc3)oc12
- pIC50 (A549 [1]): 5.84
- pIC50 (MCF7): 5.49
- pIC50 (HepG2 [2]): 5.43
- pIC50 (B16): 5.68

Structure (SMILES): COc1c(OCCCCN2CCN(C)CC2)cc(O)c2c(=O)cc(-c3cccc(F)c3)oc12
- pIC50 (A549 [1]): 5.68
- pIC50 (MCF7): 5.54
- pIC50 (HepG2 [2]): 5.59
- pIC50 (B16): 5.34

Structure (SMILES): CN1CCN(CCCCOc2c(OCc3ccco3)cc(O)c3c(=O)cc(-c4ccccc4)oc23)CC1
- pIC50 (A549 [1]): 5.44
- pIC50 (MCF7): 5.56
- pIC50 (HepG2 [2]): 5.39
- pIC50 (B16): 5.45

- pIC50 [9]: 6.06
- pIC50 [14]: 5.17
- pIC50 [16]: 4.46
Structure (SMILES): CN1CCN(CCCCOc2c(OCc3ccc(C#N)cc3)cc(O)c3c(=O)cc(-c4ccccc4)oc23)CC1
- Ratio (HepG2 [3]): 7
- pIC50 (A549 [1]): 5.67
- Ratio (HepG2 [4]): 2.7
- Activity (HepG2 [5]): inactive
- selectivity ratio [6]: 27
- selectivity ratio [7]: 4.3 to 27
- Activity (MCF7): Dose-dependent effect
- pIC50 (MCF7): 5.62
- Activity (HepG2 [8]): 30.7%
- Activity (HepG2 [2]): Dose-dependent effect
- pIC50 (HepG2 [2]): 6.23
- Activity (HeLa): Dose-dependent effect
- pIC50 (HeLa): 5.58
- selectivity ratio [10]: 4.3 to 27
- selectivity ratio [11]: 4.3 to 27
- Activity (L02 [12]): Toxic
- Activity (HepG2 [13]): Dose-dependent effect
- Activity (A549 [15]): Dose-dependent effect
- Activity (LNCaP): Dose-dependent effect
- pIC50 (LNCaP): 5.76
- Activity (B16): Dose-dependent effect
- pIC50 (B16): 5.43
- selectivity ratio [17]: 4.3 to 27
- Activity (HepG2 [18]): Dose-dependent effect
- selectivity ratio [19]: 4.3 to 27
- Ratio (HepG2 [20]): 5.5
- Activity (L02 [21]): Non-Toxic

Structure (SMILES): COc1ccccc1-c1cc(=O)c2c(O)cc(OCCCCN3CCN(C)CC3)c(OC)c2o1
- pIC50 (A549 [1]): 5.17
- pIC50 (MCF7): 5.27
- pIC50 (HepG2 [2]): 5.63
- pIC50 (B16): 5.03

Structure (SMILES): COc1c(OCCCCN2CCN(C)CC2)cc(O)c2c(=O)cc(-c3ccc(C)cc3)oc12
- pIC50 (A549 [1]): 5.42
- pIC50 (MCF7): 5.40
- pIC50 (HepG2 [2]): 6.00
- pIC50 (B16): 5.27

Structure (SMILES): CN1CCN(CCCOc2c(OCc3ccccc3)cc(O)c3c(=O)cc(-c4ccccc4)oc23)CC1
- pIC50 (A549 [1]): 5.40
- pIC50 (MCF7): 5.99
- pIC50 (HepG2 [2]): 5.51
- pIC50 (B16): 5.42

Structure (SMILES): CN(C)CCCCOc1c(OCc2ccccc2)cc(O)c2c(=O)cc(-c3ccccc3)oc12
- pIC50 (A549 [1]): 5.96
- pIC50 (MCF7): 5.49
- pIC50 (HepG2 [2]): 5.68
- pIC50 (B16): 5.49

Structure (SMILES): COc1c(OCCCCN2CCN(C)CC2)cc(O)c2c(=O)cc(-c3ccc(Br)cc3)oc12
- pIC50 (A549 [1]): 5.67
- pIC50 (MCF7): 5.49
- pIC50 (HepG2 [2]): 5.63
- pIC50 (B16): 5.36
